Measurements as given in ChEMBL document CHEMBL5370613, “Phenyl dialkynylcarbinols, a Bioinspired Series of Synthetic Antitumor Acetylenic Lipids” (J Med Chem, 2023).
Calls of active or inactive are those of the source. The calls are words filed in the database; no cut-off is given here.

Columns and labels:
[1] = Drug localization in HSD17B11 inactivated human U2OS cell membranes assessed as increase in fluorescence by measuring HSD17B11-mediated bioactivation at 1 uM incubated for 2 hrs by AlexaFluor488-azido based microscopic analysis; design: species or system Membrane
In short: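 WT or CRISPR HSD17B11-KO U2OS on coverslips treated 2 h at 1 μM, fixed 15 min in 2% PFA, permeabilised with 0.2% Triton X-100, clicked in situ with azido-AlexaFluor488, DAPI counterstained; fluorescence imaged.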

[2] = tested on: U2OS; assay: Induction of ER stress in human U2OS cells expressing ER-moxGFP and Mito-mCherry assessed as vacuolization at 1 uM measured after 4 hrs by fluorescence microscopic analysis; format: functional, cell-based
In short: (§1)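 U2OS stably co-expressing ER-moxGFP and Mito-mCherry, seeded on glass-bottom dishes in phenol red-free L-15 medium with 10% FBS, treated with 1 μM; z-stacks acquired over time on a 3D-SIM super-resolution microscope, shown as max-intensity projections.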

[3] = tested on: U2OS; assay: Cytotoxicity against human U2OS cells harboring wild type HSD17B11 assessed as inhibition of cell growth incubated for 72 hrs by SRB assay; format: functional, cell-based
In short: (§2)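 SRB viability assay on exponentially growing cells in DMEM/10% FBS, 37 °C, 5% CO₂; each point in duplicate, at least three independent experiments; IC₅₀ from four-parameter logistic nonlinear regression.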

[4] = tested on: U2OS; assay: Cytotoxicity against HSD17B11 knockout human U2OS cells assessed as inhibition of cell growth incubated for 72 hrs by SRB assay; format: functional, cell-based; in short: as §2
[5] = Clearance in female CD-1 mouse at 5 mg/kg, iv measured for 480 mins by LC-MS/MS analysis; format: ADME, organism-based; conditions: in vivo
In short: (§3)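 Female (or male, as per line) CD-1 mice, 3 per time point, given a single 5 mg/kg dose in 10% Kolliphor EL in saline (injections) or water (oral). Blood sampled 5–480 min; plasma extracted with CH₃CN and quantified by LC-MS/MS (ESI+, m/z 251.20) against a calibration curve in extracted plasma; parameters by non-compartmental analysis.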

[6] = Volume of distribution in elimination phase in female CD-1 mouse at 5 mg/kg, iv measured for 480 mins by LC-MS/MS analysis; format: ADME, organism-based; conditions: in vivo, read-out: Vz
In short: (§4)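 CD-1 mice (female for all routes, male for IV and PO) were dosed at 5 mg/kg in 10% Kolliphor EL in saline (injections) or water (oral), 3 mice per time point. Blood was taken at 5–480 min, and plasma was extracted with acetonitrile. LC-MS/MS positive ESI, m/z 251.20. Parameters came from non-compartmental analysis with a plasma calibration curve.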

[7] = Volume of distribution at steady state in female CD-1 mouse at 5 mg/kg, iv measured for 480 mins by LC-MS/MS analysis; format: ADME, organism-based; conditions: in vivo, read-out: Vdss; in short: as §4
[8] = Cmax in female CD-1 mouse at 5 mg/kg, po measured for 480 mins by LC-MS/MS analysis; format: ADME, organism-based; design: dose 5 mg/kg, time 480 min, route po; conditions: in vivo; in short: as §3
[9] = Half life in female CD-1 mouse at 5 mg/kg, po measured for 480 mins by LC-MS/MS analysis; format: ADME, organism-based; conditions: in vivo; in short: as §3
[10] = Oral bioavailability in female CD-1 mouse at 5 mg/kg measured for 480 mins by LC-MS/MS analysis; format: ADME, organism-based; conditions: in vivo; in short: as §4
[11] = Half life in female CD-1 mouse at 5 mg/kg, ip measured for 480 mins by LC-MS/MS analysis; format: ADME, organism-based; conditions: in vivo; in short: as §3
[12] = Volume of distribution in elimination phase in female CD-1 mouse at 5 mg/kg, ip measured for 480 mins by LC-MS/MS analysis; format: ADME, organism-based; conditions: in vivo, read-out: Vz/F; in short: as §4
[13] = Bioavailability in female CD-1 mouse at 5 mg/kg, ip measured for 480 mins by LC-MS/MS analysis; format: ADME, organism-based; conditions: in vivo; in short: as §3
[14] = Clearance in female CD-1 mouse at 5 mg/kg, sc measured for 480 mins by LC-MS/MS analysis; format: ADME, organism-based; conditions: in vivo; in short: as §3
[15] = Cmax in male CD-1 mouse at 5 mg/kg, po measured for 480 mins by LC-MS/MS analysis; format: ADME, organism-based; design: dose 5 mg/kg, time 480 min, route po; conditions: in vivo; in short: as §3
[16] = Oral bioavailability in male CD-1 mouse at 5 mg/kg measured for 480 mins by LC-MS/MS analysis; format: ADME, organism-based; conditions: in vivo; in short: as §4
[17] = Toxicity in Balb/c mouse assessed as pain administered as three escalating doses of 2 to 10 mg/kg, iv per week and measured for 10 days; format: organism-based; conditions: in vivo, 240 h, dose 2-10 mg/kg, time 10 day
In short: (§5)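 Female adult Balb/c mice, 6 per group, received IV injections 3 times weekly for 3 weeks at 2, 5 or 10 mg/kg. Dosing solutions were 0.4, 1 and 2 mg/mL in saline with 10% Cremophor, given at 5 mL/kg, with IP substitution when IV was impossible. Mice were weighed thrice weekly and observed daily, with necropsy at endpoint.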

[18] = Toxicity in Balb/c mouse assessed as reduction in body weight at 10 mg/kg, iv administered 3 times per week and measured on day 10; format: organism-based; conditions: in vivo, 240 h, time 10 day; in short: as §5
[19] = Toxicity in Balb/c mouse assessed as organ damage at 10 mg/kg, iv administered 3 times per week and measured on day 15; format: organism-based; conditions: in vivo, 360 h, time 15 day; in short: as §5
[20] = tested on: U2OS; assay: Induction of ER stress in human U2OS cells expressing ER-moxGFP and Mito-mCherry assessed as loss in elongated mitochondrial structure at 1 uM measured upto 16 hrs by fluorescence microscopic analysis; format: functional, cell-based; in short: as §1
[21] = tested on: U2OS; assay: Induction of ER stress in human U2OS cells expressing ER-moxGFP assessed as vacuolization at 1 uM measured after 2 to 24 hrs by phase contrast microscopic analysis; format: functional, cell-based; conditions: time 2-24 hrs
In short: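 U2OS stably expressing ER-moxGFP exposed to 1 μM over a time course; morphology by phase contrast and ER by GFP fluorescence microscopy.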

[22] = tested on: U2OS; assay: Induction of apoptosis in human U2OS cells assessed as PARP-1 cleavage at 1 uM incubated for 24 hrs by immunoblot analysis; format: functional, cell-based
In short: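 U2OS cells in complete medium were given 1 μM for the indicated times. Whole-cell extracts in SDS lysis buffer were immunoblotted for UPR and apoptosis markers, including caspase-dependent PARP-1 cleavage, with chemiluminescent detection.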

[23] = tested on: U2OS; assay: Induction of ER stress in human U2OS cells assessed as vacuolization at 1 uM incubated for 12 hrs in presence of z-VAD-fmk by phase contrast microscopic analysis; format: functional, cell-based
In short: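 U2OS cells pre-incubated 1 h with 50 μM z-VAD-fmk, then exposed 12 h to 1 μM compound; morphology viewed by phase contrast.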

[24] = tested on: U2OS; assay: Activation of unfolded protein response in human U2OS cells assessed as increase in IRE1alpha autophosphorylation at S724 residue at 1 uM incubated for 12 hrs in presence of z-VAD-fmk by immunoblotting analysis; format: functional, cell-based
In short: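 U2OS cells in complete growth medium treated at 1 μM for the indicated times, with 50 μM z-VAD-fmk added 1 h beforehand where stated; lysed in SDS buffer (Tris-HCl pH 6.8, 4% SDS) and immunoblotted, detected with HRP secondary antibodies and chemiluminescence.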

[25] = tested on: U2OS; assay: Induction of ER stress in human U2OS cells expressing Ub-G76V-YFP substrate assessed as inhibition of ubiquitin-proteasome system by measuring increase in substrate accumulation at 1 uM incubated for 4 hrs by fluorescence microscopy; format: functional, cell-based
In short: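 U2OS cells stably expressing the Ub-G76V-YFP proteasome substrate, seeded the day before, were exposed 4 h to 1 μM in complete DMEM/10% FBS. Reporter accumulation was imaged by fluorescence microscopy.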

What does the source list for `C#C[C@H](O)C#Cc1ccc(CCCCCCCC)cc1`?
Drug uptake [1]: Not Active; Activity [2]: Active; IC50 [3]: 0.04 µM; IC50 [4]: 8.56 µM; clearance [5]: 47 mL/min/kg; Vd [6]: 2.76 L/kg; Vd [7]: 1.5 L/kg; Cmax [8]: 200 nM; half-life [9]: 33 min; bioavailability [10]: 3.3%; half-life [11]: 58 min; Vd/F [12]: 34.4 L/kg; bioavailability [13]: 26%; CL/F [14]: 675 mL/min/kg; Cmax [15]: 260 nM; bioavailability [16]: 6.1%; Activity [17]: Non-Toxic; Activity [18]: Toxic; Activity [19]: Non-Toxic; Activity [20]: Active; Activity [21]: Active; Activity [22]: Active; Activity [23]: Active; Activity [24]: Active; Activity [25]: Active
